Source: ChEMBL document CHEMBL1140227, “Histone deacetylase inhibitors through click chemistry” (J Med Chem, 2008)

Legend:
Assay type in all cases: functional
[1] = system: HCT-116; assay: Growth inhibition of human HCT116 cells at 10 uM relative to control; settings: values are per cent of control
Outline: (§1)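 Single-dose preliminary screen in the NCI human cancer cell line panel, run by the NIH. Percent inhibition of cell line growth was calculated by comparison with untreated samples.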

[2] = system: HCT-15; assay: Growth inhibition of human HCT15 cells at 10 uM relative to control; settings: values are per cent of control; outline: as §1
[3] = system: HT-29; assay: Growth inhibition of human HT-29 cells at 10 uM relative to control; settings: values are per cent of control; outline: as §1
[4] = system: KM12; assay: Growth inhibition of human KM12 cells at 10 uM relative to control; settings: values are per cent of control; outline: as §1
[5] = system: BT-549; assay: Growth inhibition of human BT549 cells at 10 uM relative to control; settings: values are per cent of control; outline: as §1
[6] = Growth inhibition of human Hs 578T cells at 10 uM relative to control; settings: values are per cent of control; outline: as §1
[7] = system: MCF7; assay: Growth inhibition of human MCF7 cells at 10 uM relative to control; settings: values are per cent of control; outline: as §1
[8] = system: MDA-MB-231; assay: Growth inhibition of human MDA-MB-231 cells at 10 uM relative to control; settings: values are per cent of control; outline: as §1
[9] = system: MDA-MB-435; assay: Growth inhibition of human MDA-MB-435 cells at 10 uM relative to control; settings: values are per cent of control; outline: as §1
[10] = system: MDA-MB-468; assay: Growth inhibition of human MDA-MB-468 cells at 10 uM relative to control; settings: values are per cent of control; outline: as §1
[11] = system: NCI/ADR-RES; assay: Growth inhibition of human NCI/ADR-RES cells at 10 uM relative to control; settings: values are per cent of control; outline: as §1
[12] = system: T47D; assay: Growth inhibition of human T47D cells at 10 uM relative to control; settings: values are per cent of control
Outline: (§2)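 Single-dose NCI human tumour cell line screen, run by the NIH. Percent inhibition of cell line growth was calculated by comparison with untreated samples.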

[13] = system: IGROV-1; assay: Growth inhibition of human IGROV1 cells at 10 uM relative to control; settings: values are per cent of control; outline: as §1
[14] = system: OVCAR-3; assay: Growth inhibition of human OVCAR-3 cells at 10 uM relative to control; settings: values are per cent of control; outline: as §1
[15] = system: OVCAR-4; assay: Growth inhibition of human OVCAR4 cells at 10 uM relative to control; settings: values are per cent of control; outline: as §1
[16] = system: OVCAR-5; assay: Growth inhibition of human OVCAR5 cells at 10 uM relative to control; settings: values are per cent of control; outline: as §1
[17] = system: OVCAR-8; assay: Growth inhibition of human OVCAR8 cells at 10 uM relative to control; settings: values are per cent of control; outline: as §1
[18] = system: SK-OV-3; assay: Growth inhibition of human SKOV3 cells at 10 uM relative to control; settings: values are per cent of control; outline: as §1
[19] = system: CCRF-CEM; assay: Growth inhibition of human CCRF-CEM cells at 10 uM relative to control; settings: values are per cent of control; outline: as §1
[20] = system: HL-60(TB); assay: Growth inhibition of human HL-60(TB) cells at 10 uM relative to control; settings: read-out: INH
Outline: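 Single-dose cell line screen run by the NCI (NIH) in its human cancer cell line panel, which includes the leukemia line HL-60(TB). Percent growth inhibition was calculated by comparison with untreated samples.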

[21] = system: K562; assay: Growth inhibition of human K562 cells at 10 uM relative to control; settings: values are per cent of control; outline: as §1
[22] = system: MOLT-4; assay: Growth inhibition of human MOLT4 cells at 10 uM relative to control; settings: values are per cent of control; outline: as §1
[23] = Growth inhibition of human RPMI8266 cells at 10 uM relative to control; settings: values are per cent of control; outline: as §1
[24] = system: 786-0; assay: Growth inhibition of human 786-0 cells at 10 uM relative to control; settings: values are per cent of control; outline: as §1
[25] = system: ACHN; assay: Growth inhibition of human ACHN cells at 10 uM relative to control; settings: values are per cent of control; outline: as §1
[26] = system: CAKI-1; assay: Growth inhibition of human Caki1 cells at 10 uM relative to control; settings: values are per cent of control; outline: as §1
[27] = system: SN12C; assay: Growth inhibition of human SN12C cells at 10 uM relative to control; settings: values are per cent of control; outline: as §1
[28] = system: TK-10; assay: Growth inhibition of human TK10 cells at 10 uM relative to control; settings: values are per cent of control; outline: as §2
[29] = system: UO-31; assay: Growth inhibition of human UO31 cells at 10 uM relative to control; settings: values are per cent of control; outline: as §2
[30] = system: LOX IMVI; assay: Growth inhibition of human LOXIMVI cells at 10 uM relative to control; settings: values are per cent of control; outline: as §1
[31] = system: M14; assay: Growth inhibition of human M14 cells at 10 uM relative to control; settings: values are per cent of control; outline: as §1
[32] = system: Malme-3M; assay: Growth inhibition of human MALME-3M cells at 10 uM relative to control; settings: values are per cent of control; outline: as §1
[33] = system: SK-MEL-2; assay: Growth inhibition of human SK-MEL-2 cells at 10 uM relative to control; settings: values are per cent of control; outline: as §1
[34] = system: SK-MEL-28; assay: Growth inhibition of human SK-MEL-28 cells at 10 uM relative to control; settings: values are per cent of control; outline: as §1
[35] = system: SK-MEL-5; assay: Growth inhibition of human SK-MEL-5 cells at 10 uM relative to control; settings: values are per cent of control; outline: as §1
[36] = system: UACC-257; assay: Growth inhibition of human UACC257 cells at 10 uM relative to control; settings: values are per cent of control; outline: as §2
[37] = system: UACC-62; assay: Growth inhibition of human UACC62 cells at 10 uM relative to control; settings: values are per cent of control; outline: as §2
[38] = system: DU-145; assay: Growth inhibition of human DU145 cells at 10 uM relative to control; settings: values are per cent of control; outline: as §1
[39] = system: PC-3; assay: Growth inhibition of human PC3 cells at 10 uM relative to control; settings: values are per cent of control; outline: as §1
[40] = system: SF-268; assay: Growth inhibition of human SF268 cells at 10 uM relative to control; settings: values are per cent of control; outline: as §1
[41] = system: SF-295; assay: Growth inhibition of human SF295 cells at 10 uM relative to control; settings: values are per cent of control; outline: as §1
[42] = system: SF-539; assay: Growth inhibition of human SF539 cells at 10 uM relative to control; settings: values are per cent of control; outline: as §1
[43] = system: SNB-19; assay: Growth inhibition of human SNB19 cells at 10 uM relative to control; settings: values are per cent of control; outline: as §1
[44] = system: SNB-75; assay: Growth inhibition of human SNB75 cells at 10 uM relative to control; settings: values are per cent of control; outline: as §2
[45] = system: U-251; assay: Growth inhibition of human U251 cells at 10 uM relative to control; settings: values are per cent of control; outline: as §2
[46] = cells; settings: Homo sapiens, Cancer cell lines
[47] = cells; settings: Homo sapiens, Cancer cell lines; remark: listed apart in the source
[48] = system: Leukemia cell; assay: cells; settings: Homo sapiens
[49] = cells; settings: Homo sapiens, Cancer cell lines; remark: listed apart in the source
[50] = system: Melanoma cell; assay: cells; settings: Homo sapiens
[51] = cells; settings: Homo sapiens, Cancer cell lines; remark: listed apart in the source
[52] = cells; settings: Homo sapiens, Cancer cell lines; remark: listed apart in the source
[53] = system: A549; assay: Growth inhibition of human A549 cells at 10 uM relative to control; settings: values are per cent of control; outline: as §1
[54] = system: EKVX; assay: Growth inhibition of human EKVX cells at 10 uM relative to control; settings: values are per cent of control; outline: as §1
[55] = system: HOP-62; assay: Growth inhibition of human HOP62 cells at 10 uM relative to control; settings: values are per cent of control; outline: as §1
[56] = system: NCI-H226; assay: Growth inhibition of human NCI-H226 cells at 10 uM relative to control; settings: values are per cent of control; outline: as §1
[57] = system: NCI-H23; assay: Growth inhibition of human NCI-H23 cells at 10 uM relative to control; settings: values are per cent of control; outline: as §1
[58] = system: NCI-H322M; assay: Growth inhibition of human NCI-H322M cells at 10 uM relative to control; settings: values are per cent of control; outline: as §1
[59] = system: NCI-H460; assay: Growth inhibition of human NCI-H460 cells at 10 uM relative to control; settings: values are per cent of control; outline: as §1
[60] = system: NCI-H522; assay: Growth inhibition of human NCI-H522 cells at 10 uM relative to control; settings: values are per cent of control; outline: as §1
[61] = system: COLO 205; assay: Growth inhibition of human COLO205 cells at 10 uM relative to control; settings: values are per cent of control; outline: as §1
[62] = system: HCC 2998; assay: Growth inhibition of human HCC2998 cells at 10 uM relative to control; settings: values are per cent of control; outline: as §1

O=C(/C=C/c1cn(CC(=O)c2ccccc2)nn1)NO
growth, % of control at 10 µM [1]: 30.7%
growth, % of control at 10 µM [2]: 117%
growth, % of control at 10 µM [3]: 60%
growth, % of control at 10 µM [4]: 78%
growth, % of control at 10 µM [5]: 72.1%
growth, % of control at 10 µM [6]: 211%
growth, % of control at 10 µM [7]: 77.8%
growth, % of control at 10 µM [8]: 96.9%
growth, % of control at 10 µM [9]: 23.3%
growth, % of control at 10 µM [10]: 64.6%
growth, % of control at 10 µM [11]: 14.8%
growth, % of control at 10 µM [12]: 64.7%
growth, % of control at 10 µM [13]: 64.2%
growth, % of control at 10 µM [14]: 57.7%
growth, % of control at 10 µM [15]: 77.8%
growth, % of control at 10 µM [16]: 65%
growth, % of control at 10 µM [17]: 45.1%
growth, % of control at 10 µM [18]: 81.9%
growth, % of control at 10 µM [19]: 48.6%
growth, % of control at 10 µM [20]: 258%
growth, % of control at 10 µM [21]: 72.3%
growth, % of control at 10 µM [22]: 83%
growth, % of control at 10 µM [23]: 55.6%
growth, % of control at 10 µM [24]: 39.9%
growth, % of control at 10 µM [25]: 82.5%
growth, % of control at 10 µM [26]: 63.9%
growth, % of control at 10 µM [27]: 86.2%
growth, % of control at 10 µM [28]: 46.7%
growth, % of control at 10 µM [29]: 45.3%
growth, % of control at 10 µM [30]: 88.3%
growth, % of control at 10 µM [31]: 49.5%
growth, % of control at 10 µM [32]: 6.42%
growth, % of control at 10 µM [33]: 61.7%
growth, % of control at 10 µM [34]: 82.2%
growth, % of control at 10 µM [35]: 92.9%
growth, % of control at 10 µM [36]: 43.9%
growth, % of control at 10 µM [37]: 61.2%
growth, % of control at 10 µM [38]: 75.2%
growth, % of control at 10 µM [39]: 57.8%
growth, % of control at 10 µM [40]: 71.9%
growth, % of control at 10 µM [41]: 15.3%
growth, % of control at 10 µM [42]: 86.4%
growth, % of control at 10 µM [43]: 101%
growth, % of control at 10 µM [44]: 53.9%
growth, % of control at 10 µM [45]: 76%
growth percent at 10 µM [46]: 78%
inhibition at 10 µM [47]: 65%
inhibition at 10 µM [48]: 104%
growth percent at 10 µM [49]: 65%
inhibition at 10 µM [50]: 60%
inhibition at 10 µM [51]: 67%
inhibition at 10 µM [52]: 53%
growth, % of control at 10 µM [53]: 54.1%
growth, % of control at 10 µM [54]: 54.6%
growth, % of control at 10 µM [55]: 30.1%
growth, % of control at 10 µM [56]: 89.4%
growth, % of control at 10 µM [57]: 69.2%
growth, % of control at 10 µM [58]: 41.3%
growth, % of control at 10 µM [59]: 62.5%
growth, % of control at 10 µM [60]: 31.1%
growth, % of control at 10 µM [61]: 105%
growth, % of control at 10 µM [62]: 71.1%
